Data taken from ChEMBL document CHEMBL1122545, “N2-(4-Substituted-2,6-dichlorophenyl)-N1,N1-dimethylformamidines as antihypertensive and diuretic agents” (J Med Chem, 1984).

What was measured:
Rattus norvegicus [1] = assay: Antihypertensive activity in SH rats, and mean arterial blood pressure was reported at a dose of 25 mg/Kg; format: functional, Artery
In short: (§1)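 Male SH rats (Okamoto strain), 16 weeks old, dosed orally by gavage with compound dispersed in 3% starch in normal saline at 2 mL/kg. Oral normal saline load, then individual metabolism cages; 0-5 h urine collected, Na+ and K+ measured by flame photometry. Rats redosed at 24 h without the saline load. MABP and HR taken by femoral arterial puncture under local anesthetic 4 h after the second dose.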

[2] = Diuretic activity was determined expressed as Na+(sodium) excreted in milli equivalents was reported for a duration of 5 hours after administration of a dose of 25 mg/Kg; format: ADME, Urine; details: in vivo; in short: as §1
Rattus norvegicus [3] = assay: Diuretic activity was determined in SH rats expressed as K(+) (potassium) excreted in milli equivalents was reported for a duration of 5 hours after administration of a dose of 25 mg/Kg; format: ADME, organism-based, Urine; details: in vivo; in short: as §1
Rattus norvegicus [4] = assay: Antihypertensive activity determined as heart rate in SH rats, was reported at a dose of 25 mg/Kg; format: functional; in short: as §1
[5] = Diuretic activity was determined expressed as volume of urine excreted in mL was reported at a dose of 25 mg/Kg; format: ADME; details: in vivo; in short: as §1

Diuretic activity [2]: 2.59 m equiv
Diuretic activity (Rattus norvegicus [3]): 0.6 m equiv
Diuretic activity [5]: 25.5 mL
Structure (SMILES): Cc1cc(N(C)C)ccc1CNc1cc(Cl)c(/N=C/N(C)C)c(Cl)c1
MABP (Rattus norvegicus [1]): 138 mmHg
HR (Rattus norvegicus [4]): 270 beats min-1
